ChEMBL document CHEMBL1817570, “Unsymmetrical cyclotriazadisulfonamide (CADA) compounds as human CD4 receptor down-modulating agents” (J Med Chem, 2011)
Counter-ions that a name gives are not always drawn.

Tested on: CHO
Test: Downmodulation of human CD4 expressed in CHO cells transfected with CD4-YFP construct assessed as decrease in fluorescence intensity after 24 hrs by flow cytometry analysis
Type: functional, cell-based
Conditions: Cricetulus griseus
Summary of the method: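 CHO cells stably expressing human CD4 fused at its C-terminus to YFP, exposed to a range of concentrations for 24 h at 37 °C. Cells were washed, fixed in 1% formaldehyde and analysed at once by flow cytometry with 488 nm excitation, reading YFP in FL-1. YFP median fluorescence intensity was expressed as % of untreated control after subtracting the background of nontransfected cells. IC50 is the 50% CD4 down-modulation point, reported as mean ± SD of three independent experiments (two for some).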

`C=C1CNCCCN(CC2CCCCC2)CCCN(S(=O)(=O)c2ccc(C)cc2)C1` was tested, and the IC50 (read-out: IC50) was 19000 nM and the IC50 (read-out: pIC50 (converted)) was 18600 nM.

Compound `C=C1CN(S(=O)(=O)c2ccc(C)cc2)CCCN(CC2CCCCC2)CCCN(S(=O)(=O)c2ccc(C)cc2)C1` has an IC50 (read-out: IC50) of 190 nM and an IC50 (read-out: pIC50 (converted)) of 186 nM.

`C=C1CN(S(=O)(=O)c2ccc(C)cc2)CCCN(CC2CCCCC2)CCCN(S(=O)(=O)c2cccc3c(N(C)C)cccc23)C1` gave an IC50 (read-out: IC50) of 1060 nM and an IC50 (read-out: pIC50 (converted)) of 1070 nM.

With `C=C1CN(S(=O)(=O)c2ccc(C)cc2)CCCN(CC2CCCCC2)CCCN(S(=O)(=O)c2ccc(C(C)(C)C)cc2)C1` the IC50 (read-out: IC50) was 780 nM and the IC50 (read-out: pIC50 (converted)) was 776 nM.

Compound `C=C1CN(S(=O)(=O)c2ccc(C)cc2)CCCN(CC2CCCCC2)CCCN(S(=O)(=O)c2ccc(Cl)cc2)C1` has an IC50 (read-out: IC50) of 360 nM and an IC50 (read-out: pIC50 (converted)) of 363 nM.

Compound `C=C1CN(S(=O)(=O)c2ccc(C)cc2)CCCN(CC2CCCCC2)CCCN(S(=O)(=O)c2cccc3cnccc23)C1` has an IC50 (read-out: IC50) of over 25000 nM and an IC50 (read-out: pIC50 (converted)) of 22900 nM.

`C=C1CN(S(=O)(=O)c2ccc(C)cc2)CCCN(CC2CCCCC2)CCCN(S(=O)(=O)c2ccc(OC)cc2)C1` was tested, and the IC50 (read-out: IC50) was 46 nM and the IC50 (read-out: pIC50 (converted)) was 45.7 nM.

Work on `C=C1CN(S(=O)(=O)c2ccc(C)cc2)CCCN(CC2CCCCC2)CCCN(S(=O)(=O)c2cccc3ccccc23)C1` yielded an IC50 (read-out: IC50) of 940 nM and an IC50 (read-out: pIC50 (converted)) of 933 nM.

In the case of `C=C1CN(S(=O)(=O)c2ccc(C)cc2)CCCN(CC2CCCCC2)CCCN(S(=O)(=O)c2ccc3ccccc3c2)C1`, the IC50 (read-out: IC50) is reported as 180 nM and the IC50 (read-out: pIC50 (converted)) is reported as 178 nM.

For `C=C1CN(S(=O)(=O)c2ccc(C)cc2)CCCN(CC2CCCCC2)CCCN(S(=O)(=O)c2ccc([N+](=O)[O-])cc2)C1`, the IC50 (read-out: IC50) was 760 nM and the IC50 (read-out: pIC50 (converted)) was 759 nM.

`C=C1CN(S(=O)(=O)c2ccccc2)CCCN(CC2CCCCC2)CCCN(S(=O)(=O)c2ccc(C)cc2)C1` showed an IC50 (read-out: IC50) of 430 nM and an IC50 (read-out: pIC50 (converted)) of 437 nM.

`C=C1CN(S(=O)(=O)c2ccc(C)cc2)CCCN(Cc2ccccc2)CCCN(S(=O)(=O)c2ccc(OC)cc2)C1` was tested, and the IC50 (read-out: IC50) was 300 nM and the IC50 (read-out: pIC50 (converted)) was 295 nM.

`C=C1CN(S(=O)(=O)c2ccc(OC)cc2)CCCN(CC2CCCCC2)CCCN(S(=O)(=O)c2cccc3c(N(C)C)cccc23)C1` was tested, and the IC50 (read-out: IC50) was 730 nM and the IC50 (read-out: pIC50 (converted)) was 724 nM.

With `C=C1CN(S(=O)(=O)c2ccc(C)cc2)CCCN(CC2CCCCC2)CCCN(S(=O)(=O)c2ccccc2[N+](=O)[O-])C1` the IC50 (read-out: IC50) was 220 nM and the IC50 (read-out: pIC50 (converted)) was 224 nM.

Work on `C=C1CN(S(=O)(=O)c2ccc(OC)cc2)CCCN(CC2CCCCC2)CCCN(S(=O)(=O)c2ccc(OC)cc2)C1` yielded an IC50 (read-out: IC50) of 130 nM and an IC50 (read-out: pIC50 (converted)) of 135 nM.

`C=C1CN(S(=O)(=O)c2ccc(C)cc2)CCCN(Cc2ccccc2)CCCN(S(=O)(=O)c2cccc3c(N(C)C)cccc23)C1` was tested, and the IC50 (read-out: IC50) was 5900 nM and the IC50 (read-out: pIC50 (converted)) was 5890 nM.

For `C=C1CN(S(=O)(=O)c2ccc(OC)cc2)CCCN(Cc2ccccc2)CCCN(S(=O)(=O)c2ccc(OC)cc2)C1`, the IC50 (read-out: IC50) was 230 nM and the IC50 (read-out: pIC50 (converted)) was 229 nM.

Work on `C=C1CN(S(=O)(=O)c2ccc(C)cc2)CCCN(Cc2ccccc2)CCCN(S(=O)(=O)c2ccc(C)cc2)C1` [CYCLOTRIAZADISULFONAMIDE HYDROCHLORIDE] yielded an IC50 (read-out: IC50) of 560 nM and an IC50 (read-out: pIC50 (converted)) of 562 nM.
